DYRK1A inh = rat Dyrk1A kinase inhibitors, primary screen, biochemical, single point, plate reader; Dual specificity tyrosine-phosphorylation-regulated kinase 1A (Rattus norvegicus), Q63470; ADP-Glo luminescence, NFATc1 peptide; inhibition, % at 12.5 µM; 310,000 tested, 0.43% active; AID 504441, 2011; in the data active means inhibition above about 50%;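 further: plate controls were vehicle with enzyme for no effect and no enzyme for full effect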
CDK5 p35 inh = inhibitors of human CDK5/p35 kinase, primary screen, biochemical, single concentration; Cyclin-dependent kinase 5 (Homo sapiens) + Cyclin-dependent kinase 5 activator 1 (Homo …; Recombinant CDK5/p35, ADP-Glo luminescence, 60 min; inhibition, % at 10 µM; 330,000 tested, 0.01% active;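 active means highest replicate inhibition of at least 50% and at least 75% of replicates reaching 50%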;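 further: plate controls were DMSO neutral control for no effect and GW8510 at 10 µM for full effect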
STK33 kinase inh = inhibitors of purified STK33 kinase, primary screen, biochemical, ADP-Glo luminescence, homogeneous, cell-free; Serine/threonine-protein kinase 33 (Homo sapiens), Q9BYT3; MBP phosphorylation; inhibition, % at 10 µM; 320,000 tested, 0.073% active; AID 2661, 2010;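 active means inhibition at or above 25%, using the most active replicate where run in duplicate; inactive means inhibition below 25%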
GSK3A inh = blockers of GSK3A enzyme activity – biochemical, luminescence, cell-free homogeneous, HTS, primary screen | Glycogen synthase kinase-3 alpha (Homo sapiens), P49840 | GSK-3 alpha kinase, ADP-Glo luminescence, 60 min | inhibition, % at 10 µM | 320,000 tested, 0.1% active;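 active means more than half of replicates show inhibition above 20%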;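 further: GST-tagged GSK-3 alpha with peptide substrate and 25 µM ATP; 0% = DMSO neutral wells and 100% = GW8510 positive control wells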
Target sequence (P49840 whole entry, looked up): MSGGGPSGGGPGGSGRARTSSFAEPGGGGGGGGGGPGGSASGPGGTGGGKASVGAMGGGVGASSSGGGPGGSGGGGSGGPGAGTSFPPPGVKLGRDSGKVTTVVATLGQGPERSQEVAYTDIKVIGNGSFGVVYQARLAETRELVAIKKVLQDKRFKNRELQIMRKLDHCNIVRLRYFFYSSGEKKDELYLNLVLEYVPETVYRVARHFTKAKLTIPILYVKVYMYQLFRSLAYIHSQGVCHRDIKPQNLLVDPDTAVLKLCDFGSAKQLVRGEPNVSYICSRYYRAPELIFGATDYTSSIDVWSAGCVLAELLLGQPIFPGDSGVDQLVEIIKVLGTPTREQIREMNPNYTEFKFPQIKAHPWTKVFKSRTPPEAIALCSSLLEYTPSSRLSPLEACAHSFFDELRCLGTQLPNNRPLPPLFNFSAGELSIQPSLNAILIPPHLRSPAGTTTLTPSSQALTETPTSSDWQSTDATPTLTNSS
GSK3B inh = human GSK3beta kinase inhibitors, primary screen, biochemical, cell-free homogeneous, HTS. GST-GSK3beta kinase, ADP-Glo luminescence, 60 min; stronger effect = lower value. 300,000 tested, 0.038% active. Glycogen synthase kinase-3 beta (Homo sapiens), P49841. AID 2097, 2009. activity score (negative = inhibition), % at 10 µM;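 active means more than half of replicate wells score below -50%, meaning over 50% inhibition versus plate controls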;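 further: 0% = median DMSO wells and -100% = median GW8510 positive control wells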
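Test system: GST-fused GSK3beta enzyme, cell-free | Quantity: 1.6 ng GST-GSK3beta enzyme per well | Reagent: 25 µM ATP with peptide substrate | Schedule: 60 min enzyme reaction, room temperature | Signal: Luminescent ADP-Glo measurement of ADP formed | Read-out basis: Score relative to plate controls | Control set: DMSO and 20 µM GW8510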
Dyrk1A artifact = ADP-Glo luciferase interference without Dyrk1A, dose response, artefact control for Dyrk1A inhibitor project, biochemical, luminescence, cherry-pick, set 02; AC50, µM (series often up to 12 µM), for the others: at the top dose activity change, negative = inhibition; 1,300 tested, under 10 active; shares compounds with DYRK1A inh; ADP-Glo luciferase artifact assay, no Dyrk1A;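 active means fitted half-maximal dose AC50 no more than ten times the top valid tested dose, with luminescence dropping as dose rises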
Numbers without * were called inactive; x = not tested or not shown. Shown is part of a subset that was picked to be rich in hits.

SMILES	DYRK1A inh	CDK5 p35 inh	STK33 kinase inh	GSK3A inh	GSK3B inh	Dyrk1A artifact
Cc1ccccc1NC1=C/C(=N\S(=O)(=O)c2ccc(C(=O)O)cc2)c2ccccc2C1=O	62*	3	5	22	-13	6%
O=C1CCNc2ccc(-c3ccccc3)cc21	22	2	2	10	1	x
Oc1ccc(/C=N/n2c(-c3ccccc3)n[nH]c2=S)cc1Br	56*	8	8	10	-6	11%
CCN1CCN(Cc2c(O)ccc3c2O/C(=C\C=C\c2ccccc2)C3=O)CC1	-2	0	-2	-1	-1	x
O=C(O)/C=C/c1ccc2noc(-c3ccccc3)c2c1	70*	3	24	5	-1	11%
Cn1c(C(=O)NCc2ccccn2)cc2c(=O)n(C)c3ccccc3c21	19	-1	2	x	-4	x
O=C(O)c1cccc2c1-c1ccccc1/C2=N\Nc1ccccc1	7	-1	-2	-1	1	x
CCc1ccc(N2CC(C(=O)OCC(=O)NC3CCS(=O)(=O)C3)CC2=O)cc1 (stereo not drawn)	5	-2	-2	0	1	x
COC(=O)C1=C(C)N(CC2CC2)C(=NCCN2CCOCC2)N[C@H]1c1ccccc1	-6	0	0	0	-1	x
CC1CCN(c2ncnc3nc[nH]c23)CC1	81*	2	17	18	-6	8%
COc1ccc(OC)c(C2CC(=O)Nc3n[nH]c(-c4ccccc4)c32)c1 (stereo not drawn)	3	1	1	18	-7	x
Cc1ccc(S(=O)(=O)/N=C2\C=C(Nc3cccc(C(=O)O)c3)C(=O)c3ccccc32)c(C)c1	76*	7	7	15	1	6%
COc1cc(O)ccc1C=O	8	0	1	1	-1	x
CCCN(CCC)CCCNC(=O)c1cc2cc3ccc(OC)cc3nc2o1	37	1	0	10	-7	x
CCCCn1c(N2CCC(Cc3ccccc3)CC2)nc2c1c(=O)[nH]c(=O)n2C	56*	0	2	-1	-1	7%
COc1ccc(C(=O)c2sc(Nc3ccccc3)nc2N)cc1	-1	6	2	28	-1	x
Cc1cc(C(=O)CSc2nn(-c3ccccc3)c(=S)s2)c(C)n1Cc1ccco1	57*	-1	-1	4	-1	5%
NC(=O)C1CCN(C2=C(Cl)C(=O)c3ccccc3C2=O)CC1	0	1	1	0	1	x
COc1ccccc1C1CCN(c2cc(O)ccc2[N+](=O)[O-])CC1	54*	1	5	6	-1	10%
CCN(CC)S(=O)(=O)c1ccc(OC)c(NC(=O)/C=C/c2ccco2)c1	-2	2	-1	-2	1	x
Cn1c(C(=O)NCCN2CCOCC2)cc2c(=O)n(C)c3ccccc3c21	32	0	2	0	0	x
CC(C)C(=O)Nc1ccc(C(=O)N2CCCCCC2)cc1	-3	-2	-2	-1	5	x
Nc1ncnc2c1ncn2C1O[C@H](CO)[C@@H](O)[C@@H]1O (stereo partly drawn)	15	1	3	0	x	x
Cc1ccc(SCC(=O)Nc2cccc(C(=O)NC(C)(C)C)c2)cc1	2	0	-1	-4	1	x
Cc1cccc(NC(=O)C2NC(=O)CC2c2ccccc2)c1C (stereo not drawn)	59*	0	-1	x	1	2%
SMILES	DYRK1A inh	CDK5 p35 inh	STK33 kinase inh	GSK3A inh	GSK3B inh	Dyrk1A artifact
O=C(N/N=C/c1ccc(F)c(F)c1)c1cc2c(s1)-c1ccccc1CC2	0	-2	0	-2	0	x
O=C(Cn1cc(C(F)(F)F)cc(Cl)c1=O)NCCc1ccc(Cl)cc1Cl	-1	-1	-2	-2	0	x
O=c1cc(-c2ccccc2Cl)oc2c(NS(=O)(=O)c3ccccc3C(F)(F)F)ccc(O)c12	59*	0	0	0	-2	7%
CCCCN(CC)CCCNC(=O)c1cc2cc3ccc(OC)cc3nc2o1	50*	-2	2	-13	-3	9%
O=C(CSc1nc2ccc(S(=O)(=O)N3CCOCC3)cc2[nH]1)N1CCOCC1	-4	0	0	-3	2	x
COC(=O)c1cc2c([nH]c3ccccc32)c(C)n1	x	x	x	x	1	x
C=CCOC(=O)C1=C(C)NC(=O)NC1c1ccc(Cl)cc1 (stereo not drawn)	67*	1	1	0	-2	6%
C=CCc1ccc(OCCOc2ccc(/C=N/n3cnnc3)cc2OCC)c(OC)c1	60*	1	-1	-5	2	10%
Nc1nc(NCc2ccc(Cl)cc2)nc(NCCO)c1[N+](=O)[O-]	40	2	-2	13	-1	x
Cc1cccc(CNc2ncnc3ccc(-c4ccoc4)cc23)c1	66*	6	0	-3	x	14%
Oc1ccc2c(c1)oc1cc(O)ccc12	90*	13	12	53*	3	11%
COc1ccc(-c2cc(NCCc3ccncc3)n3ncnc3n2)cc1	51*	0	0	18	1	5%
O=C(Nc1nc(-c2ccncc2)cs1)c1ccco1	76*	5	2	0	2	6%
COc1cccc(/C=N/n2c(COc3ccccc3)n[nH]c2=S)c1O	57*	5	3	23	-2	9%
CN1CCc2cc3c(c4c2[C@H]1[C@H](O)c1ccccc1-4)OCO3	82*	0	9	17	-4	6%
COc1ccc(-c2nn(-c3ccccc3)cc2/C=N/NS(=O)(=O)c2ccccc2)cc1	6	-5	3	-2	-1	x
CCc1nc(Nc2cccc(O)c2)c2oc3ccccc3c2n1	62*	-1	5	2	-1	10%
CC(=O)c1cccc(NC(=O)Nc2ccc3c(c2)N(C)C(=O)CS3)c1	50*	1	4	-2	2	8%
O=C(c1cccc2c1-c1ccccc1/C2=N/O)N1CCCCC1	60*	-2	7	4	-3	10%
CCc1ccc(C2CC(=O)N3CN(c4ccccc4)CSC3=C2C#N)cc1 (stereo not drawn)	8	2	-1	-1	-6	x
O=C(O)c1cccc2c1/C(=N/O)c1ccccc1-2	81*	-3	4	2	1	9%
O=C(Cn1ccc2ccccc2c1=O)NCCC(=O)Nc1cccc(Cl)c1	-4	-2	1	-3	3	x
Cc1ccc(S(=O)(=O)NCC(=O)NCC(=O)OCc2c(F)cccc2Cl)cc1	0	1	1	0	3	x

Screening data from PubChem.
